Reference: ChEMBL document CHEMBL1144013, “Indol-3-yl-tetramethylcyclopropyl ketones: effects of indole ring substitution on CB2 cannabinoid receptor activity” (J Med Chem, 2008)
The source made the active and inactive calls. No cut-off for these calls is given here.

Columns and labels:
Cannabinoid receptor 2 [1] = molecular target: T1, Cannabinoid receptor 2 (Homo sapiens, UniProt P34972); assay: Agonist activity at human recombinant CB2 receptor expressed in HEK cells assessed as calcium mobilization by FLIPR; assay type: functional, cell-based, HEK293
T1 sequence (P34972 whole entry): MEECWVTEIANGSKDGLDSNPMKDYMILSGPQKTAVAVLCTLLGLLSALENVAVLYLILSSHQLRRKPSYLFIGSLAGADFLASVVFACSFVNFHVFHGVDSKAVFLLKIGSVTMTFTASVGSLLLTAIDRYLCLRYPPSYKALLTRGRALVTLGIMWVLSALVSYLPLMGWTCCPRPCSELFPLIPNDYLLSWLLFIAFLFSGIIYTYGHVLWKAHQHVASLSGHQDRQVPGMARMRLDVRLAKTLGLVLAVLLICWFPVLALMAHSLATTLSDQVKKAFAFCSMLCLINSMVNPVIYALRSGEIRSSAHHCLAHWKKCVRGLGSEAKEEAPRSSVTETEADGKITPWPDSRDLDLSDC
Procedure, shortened: (§1)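 HEK cells stably coexpressing human CB2 and chimeric Gαq/o5 protein, seeded 75,000/well one day before; no-wash calcium dye.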

Cannabinoid receptor 2 [2] = molecular target: T1, Cannabinoid receptor 2; assay: Agonist activity at human recombinant CB2 receptor expressed in HEK cells assessed as calcium mobilization by FLIPR relative to CP-55940; assay type: functional, cell-based; settings: HEK293; procedure, shortened: as §1
Cannabinoid receptor 1 = Cannabinoid receptor 1 (Homo sapiens, UniProt P21554); assay: Displacement of [3H]CP-55940 from human recombinant CB1 receptor expressed in HEK cells; assay type: cell-based, HEK293
Cannabinoid receptor 1, sequence (P21554 whole entry): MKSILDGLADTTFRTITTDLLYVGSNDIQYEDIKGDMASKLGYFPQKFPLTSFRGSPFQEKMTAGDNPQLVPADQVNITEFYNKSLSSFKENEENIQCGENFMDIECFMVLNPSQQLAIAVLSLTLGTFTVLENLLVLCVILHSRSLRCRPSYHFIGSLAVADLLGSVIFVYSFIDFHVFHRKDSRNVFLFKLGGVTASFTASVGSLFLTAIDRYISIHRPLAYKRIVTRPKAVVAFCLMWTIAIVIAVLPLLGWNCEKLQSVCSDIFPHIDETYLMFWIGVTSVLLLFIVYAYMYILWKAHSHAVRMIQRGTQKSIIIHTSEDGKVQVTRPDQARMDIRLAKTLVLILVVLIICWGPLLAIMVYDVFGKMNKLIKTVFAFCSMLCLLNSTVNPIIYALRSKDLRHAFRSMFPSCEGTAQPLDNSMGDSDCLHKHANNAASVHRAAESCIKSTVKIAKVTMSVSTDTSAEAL

Cannabinoid receptor 2 [3] = molecular target: T1, Cannabinoid receptor 2; assay: Displacement of [3H]CP-55940 from human recombinant CB2 receptor expressed in HEK cells; assay type: cell-based, HEK293; settings: read-out: Ki
Homo sapiens = species on record: Homo sapiens; assay: Selectivity for human recombinant CB2 receptor over human recombinant CB1 receptor
Procedure, shortened: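 Ki ratio from [3H]CP-55940 (0.5 nM) competition binding: human CB1 membranes from stably expressing […] cells versus human CB2 membranes from stably expressing HEK cells. Tris-HCl pH 7.4 buffer with EDTA, MgCl2, BSA; 90 min at 30 °C; filtration counting; nonspecific with 10 µM unlabeled ligand; ≥3 experiments in duplicate.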

Rattus norvegicus [4] = species on record: Rattus norvegicus; assay: Antiinflammatory activity against rat CFA-induced chronic inflammatory thermal hyperalgesia model assessed as effect on paw withdrawal latency; assay type: functional, organism-based
Procedure, shortened: (§2)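 Rats given 150 µL of 50% CFA in PBS into right hind plantar paw; thermal hyperalgesia tested 48 h later. Compound in 5% DMSO/95% PEG; PWL read 30 min post dose in ipsilateral and contralateral paws, 3 trials ~5 min apart, mean of two shortest latencies. n = 6 per dose; compared against vehicle. Antagonist pretreatment group included.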

Rattus norvegicus [5] = species on record: Rattus norvegicus; assay: Antiinflammatory activity against CB2 receptor antagonist SR-144528-pretreated rat CFA-induced chronic inflammatory thermal hyperalgesia model assessed as effect on paw withdrawal latency; assay type: functional, organism-based; procedure, shortened: as §2
Rattus norvegicus [6] = species on record: Rattus norvegicus; assay: Antiinflammatory activity against CB1 receptor antagonist SR-141716A-pretreated rat CFA-induced chronic inflammatory thermal hyperalgesia model assessed as effect on paw withdrawal latency; assay type: functional, organism-based
Procedure, shortened: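 Rats received 150 µL of 50% CFA in PBS into the right hind plantar paw. Thermal hyperalgesia was tested 48 h later after antagonist pretreatment, dosing in 5% DMSO/95% PEG vehicle, n = 6 per dose. Paw withdrawal latency was measured 30 min post-dose in the ipsilateral and contralateral paws, with 3 trials about 5 min apart. The value is the mean of the two shortest latencies, compared with vehicle.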

SMILES	EC50 (Cannabinoid receptor 2 [1]) [nM]	Activity (Cannabinoid receptor 2 [2]) [%]	Ki (Cannabinoid receptor 1; read-out: Ki) [nM]	Ki (Cannabinoid receptor 2 [3]) [nM]	Ratio Ki (Homo sapiens)	Ki (Cannabinoid receptor 1; read-out: Log Ki (converted)) [nM]	Activity (Rattus norvegicus [4])	Activity (Rattus norvegicus [5])	Ki (Cannabinoid receptor 1; hek293, read-out: Ki) [nM]	Activity (Rattus norvegicus [6])
CC1(C)C(C(=O)c2cn(CC3CCOCC3)c3ccc(Br)cc23)C1(C)C	280	54	1930	6.6	292					
CC1(C)C(C(=O)c2cn(CC3CCOCC3)c3cc(O)ccc23)C1(C)C	15	107	> 3000	8.5	> 353	> 3020				
CCCn1c(C)c(C(=O)c2cccc3ccccc23)c2ccccc21		75								
Cc1c(C(=O)C2C(C)(C)C2(C)C)c2ccccc2n1CCN1CCOCC1	227	60	> 10000	27	> 370					
CC1(C)C(C(=O)c2cn(CC3CCOCC3)c3cc(-c4ccccc4)ccc23)C1(C)C	> 10000		228	0.41	556		inactive			
CC1(C)C(C(=O)c2cn(CCN3CCOCC3)c3cccc(N)c23)C1(C)C	50	41	> 3500	32	> 109	> 3470				
CC1(C)C(C(=O)c2cn(CC3CCOCC3)c3cc(Cl)ccc23)C1(C)C	10	60		2.5						
COc1ccc2c(c1)c(C(=O)C1C(C)(C)C1(C)C)cn2CC1CCOCC1	61	35	282	4.6	61					
COCc1ccc2c(c1)c(C(=O)C1C(C)(C)C1(C)C)cn2CC1CCOCC1	41	50		26						
CC1(C)C(C(=O)c2cn(CC3CCOCC3)c3cc(OCc4ccccc4)ccc23)C1(C)C	135	45		0.88						
CC1(C)C(C(=O)c2cn(CC3CCOCC3)c3ccc(C#N)cc23)C1(C)C	226	65		30						
CC1(C)C(C(=O)c2cn(CC3CCOCC3)c3ccc(Cl)cc23)C1(C)C	92	69	512	3	171					
CC1(C)C(C(=O)c2cn(CC3CCOCC3)c3cccc(O)c23)C1(C)C	64	94		3.9			Dose-dependent effect			
CC1(C)C(C(=O)c2cn(CC3CCOCC3)c3c(F)c(F)c(F)c(F)c23)C1(C)C	37	88	66	5	13					
CC1(C)C(C(=O)c2cn(CC3CCOCC3)c3cc4c(cc23)OCO4)C1(C)C	18	62		1						
Cc1ccc(Cn2nc(C(=O)NC3C(C)(C)C4CC[C@@]3(C)C4)cc2-c2ccc(Cl)c(C)c2)cc1 (stereo not given in full)								inactive		
CC1(C)C(C(=O)c2cn(CC3CCOCC3)c3ccc(N)cc23)C1(C)C	10	80		9.3	108	> 1000			> 1000	
CC1(C)C(C(=O)c2cn(CC3CCOCC3)c3ccc(CO)cc23)C1(C)C	73	53	> 10000	113	> 88					
CC1(C)C(C(=O)c2cn(CCN3CCOCC3)c3ccccc23)C1(C)C	14	71		4.4			Active			
Cc1c(C(=O)NN2CCCCC2)nn(-c2ccc(Cl)cc2Cl)c1-c1ccc(Cl)cc1										Active
CC1(C)C(C(=O)c2cn(CCN3CCOCC3)c3cc(O)ccc23)C1(C)C	186	62	> 10000	109	> 92					
CC1(C)C(C(=O)c2cn(CC3CCOCC3)c3ccc(F)cc23)C1(C)C	22	88	1210	1.6	756					
CC1(C)C(C(=O)c2cn(CC3CCOCC3)c3cccc(OCc4ccccc4)c23)C1(C)C	383	45	> 10000	9.3	> 1080					
CC1(C)C(C(=O)c2cn(CC3CCOCC3)c3cc(O)c(O)cc23)C1(C)C	21	106		21						
CC1(C)C(C(=O)c2cn(CC3CCOCC3)c3cc(C#N)ccc23)C1(C)C	45	67		5						
COc1cccc2c1c(C(=O)C1C(C)(C)C1(C)C)cn2CC1CCOCC1	81	37	1090	3.3	330					
CC1(C)C(C(=O)c2cn(CC3CCOCC3)c3ccccc23)C1(C)C	7	133		0.21						
CC1(C)C(C(=O)c2cn(CC3CCOCC3)c3ccc(O)cc23)C1(C)C	7	78		1.9						
CC1(C)C(C(=O)c2cn(CC3CCOCC3)c3ccc(OCCCCBr)cc23)C1(C)C	> 10000		> 10000	72	> 139					
